From ChEMBL document CHEMBL1138292, “Discovery of a tetrazole-based growth hormone secretagogue: 4-(hydroxybutyl)carbamic acid 2-{5-[1-(2-amino-2-methylpropionylamino)-2- benzyloxyethyl]tetrazol-1-yl}ethyl ester (BMS-317180)” (J Med Chem, 2007)
Active and inactive are the calls of the source. The calls are words filed in the database; no cut-off is given here.

Key:
[1] = target: Growth hormone secretagogue receptor type 1 (Homo sapiens, UniProt Q92847); test: Intrinsic activity at human GHS receptor in H4 glioma cells assessed by measuring intracellular calcium concentration by FLIPR assay; format: functional, cell-based
Sequence of Growth hormone secretagogue receptor type 1 (Q92847 whole entry): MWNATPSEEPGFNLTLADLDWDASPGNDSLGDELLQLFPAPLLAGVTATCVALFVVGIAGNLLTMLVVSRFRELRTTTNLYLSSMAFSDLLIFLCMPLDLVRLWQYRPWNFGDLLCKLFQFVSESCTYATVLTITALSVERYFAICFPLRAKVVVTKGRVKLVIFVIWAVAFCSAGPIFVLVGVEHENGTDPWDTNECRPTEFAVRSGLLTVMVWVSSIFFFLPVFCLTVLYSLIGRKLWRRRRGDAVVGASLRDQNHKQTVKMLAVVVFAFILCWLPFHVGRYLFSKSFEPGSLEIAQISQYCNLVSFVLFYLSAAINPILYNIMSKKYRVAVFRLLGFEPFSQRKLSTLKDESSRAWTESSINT
Summary of the method: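 H4 glioma cells with endogenous human GHS receptor expression enhanced by RAGE activation. Agonist-stimulated intracellular calcium mobilization read with a calcium-sensitive fluorescent probe in FLIPR.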

[2] = Bioavailability in rat; format: ADME, organism-based; settings: in vivo
[3] = system: Macaca fascicularis; test: Bioavailability in monkey at 10 umol/kg, po; settings: cynomolgus monkey, in vivo
[4] = system: Rattus norvegicus; test: Increase in plasma growth hormone level in iv dosed Wistar rat after 15 mins by radioimmunoassay; format: functional; settings: 0.25 h
Summary of the method: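 Anesthetized rats, groups of five, dosed iv in 10% ethanol, […] saline (v/v) vehicle at 10 mL/kg. Abdominal aorta blood sampled at 15 min; plasma rat GH measured by a modified radioimmunoassay kit.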

[5] = system: Macaca fascicularis; test: Plasma clearance in monkey at 10 umol/kg, po; settings: cynomolgus monkey
[6] = Bioavailability in Beagle dog at 10 umol/kg, po; format: ADME, organism-based, Canis lupus familiaris; settings: in vivo
Summary of the method: (§1)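 Fasted animals (rat, cynomolgus monkey, beagle dog) given single oral doses of 15, 10 and 10 µmol/kg respectively; intravenous reference dose 5 µmol/kg in all species. Oral bioavailability, half-life and plasma clearance derived from the plasma profiles.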

[7] = system: Macaca fascicularis; test: Half life in monkey at 10 umol/kg, po; settings: cynomolgus monkey, in vivo
[8] = Half life in Beagle dog at 10 umol/kg, po; format: ADME, organism-based, Canis lupus familiaris; settings: in vivo; summary of the method: as §1
[9] = Solubility at pH 4; format: physicochemical; settings: buffer
[10] = system: Salmonella typhimurium; test: Mutagenic effect on Salmonella Typhimurium TA100 by Ames test; format: toxicity, organism-based; settings: salmonella enterica subsp. enterica serovar typhimurium
[11] = Half life in rat at 15 umol/kg, po; format: ADME, organism-based; settings: in vivo; summary of the method: as §1
[12] = Plasma clearance in rat at 15 umol/kg, po; format: ADME, organism-based; summary of the method: as §1
[13] = target: Cytochrome P450 2C9 (Homo sapiens, UniProt P11712); test: Inhibition of CYP2C9; format: ADME
Sequence of Cytochrome P450 2C9 (P11712 whole entry): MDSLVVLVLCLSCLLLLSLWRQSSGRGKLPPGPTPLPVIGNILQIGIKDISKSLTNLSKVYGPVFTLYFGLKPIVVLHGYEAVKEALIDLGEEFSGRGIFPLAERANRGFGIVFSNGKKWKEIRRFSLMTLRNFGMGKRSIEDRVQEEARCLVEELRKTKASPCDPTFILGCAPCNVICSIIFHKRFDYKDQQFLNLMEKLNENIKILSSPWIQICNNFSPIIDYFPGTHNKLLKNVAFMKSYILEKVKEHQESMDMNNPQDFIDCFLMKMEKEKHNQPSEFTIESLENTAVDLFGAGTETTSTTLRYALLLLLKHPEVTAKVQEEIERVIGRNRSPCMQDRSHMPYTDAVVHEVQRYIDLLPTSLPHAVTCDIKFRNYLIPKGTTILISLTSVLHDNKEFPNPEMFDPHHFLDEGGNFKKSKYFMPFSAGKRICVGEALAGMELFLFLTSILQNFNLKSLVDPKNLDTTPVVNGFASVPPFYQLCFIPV

[14] = target: Cytochrome P450 2C19 (Homo sapiens, UniProt P33261); test: Inhibition of CYP2C19; format: ADME
Sequence of Cytochrome P450 2C19 (P33261 whole entry): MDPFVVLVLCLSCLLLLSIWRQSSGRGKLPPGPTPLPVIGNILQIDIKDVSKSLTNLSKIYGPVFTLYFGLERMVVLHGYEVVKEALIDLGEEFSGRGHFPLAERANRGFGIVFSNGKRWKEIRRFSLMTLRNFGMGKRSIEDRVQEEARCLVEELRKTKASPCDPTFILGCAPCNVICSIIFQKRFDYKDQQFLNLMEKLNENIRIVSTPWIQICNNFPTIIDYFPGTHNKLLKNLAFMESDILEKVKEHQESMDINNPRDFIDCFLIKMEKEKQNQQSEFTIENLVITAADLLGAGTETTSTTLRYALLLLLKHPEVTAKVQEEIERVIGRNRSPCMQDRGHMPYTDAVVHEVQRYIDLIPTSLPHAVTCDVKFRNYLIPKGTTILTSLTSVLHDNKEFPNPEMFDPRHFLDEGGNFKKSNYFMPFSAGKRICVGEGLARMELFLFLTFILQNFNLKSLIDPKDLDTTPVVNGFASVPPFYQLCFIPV

[15] = system: Canis familiaris; test: Increase in plasma growth hormone level in Beagle dog at 0.52 to 52.3 umol/kg, po; format: functional, organism-based; settings: Canis lupus familiaris
Summary of the method: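 Conscious beagle dogs given single oral doses of 0.52 to 52.3 µmol/kg, water as vehicle control; plasma GH followed over a 4 h time course.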

[16] = target: T1, Cytochrome P450 1A2 (Homo sapiens, UniProt P05177); test: Inhibition of CYP1A2; format: ADME
T1 sequence (P05177 whole entry): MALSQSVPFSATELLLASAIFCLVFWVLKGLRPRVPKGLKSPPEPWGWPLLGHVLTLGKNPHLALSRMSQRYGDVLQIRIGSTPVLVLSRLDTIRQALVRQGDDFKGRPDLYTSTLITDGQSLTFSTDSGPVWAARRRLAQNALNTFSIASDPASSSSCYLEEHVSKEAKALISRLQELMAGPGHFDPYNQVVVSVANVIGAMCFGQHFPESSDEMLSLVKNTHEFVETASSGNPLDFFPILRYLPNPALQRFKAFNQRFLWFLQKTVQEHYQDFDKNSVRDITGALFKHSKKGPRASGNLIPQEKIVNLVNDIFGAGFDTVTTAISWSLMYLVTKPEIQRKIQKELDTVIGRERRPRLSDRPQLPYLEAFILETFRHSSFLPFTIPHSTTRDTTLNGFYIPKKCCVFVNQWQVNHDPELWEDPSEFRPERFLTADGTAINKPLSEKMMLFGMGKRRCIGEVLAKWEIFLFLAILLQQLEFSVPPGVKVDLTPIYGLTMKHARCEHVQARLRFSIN

[17] = system: Salmonella typhimurium; test: Mutagenic effect on Salmonella Typhimurium TA98 by Ames test; format: toxicity, organism-based; settings: salmonella enterica subsp. enterica serovar typhimurium
[18] = target: Cytochrome P450 3A4 (Homo sapiens, UniProt P08684); test: Inhibition of CYP3A4; format: ADME
Sequence of Cytochrome P450 3A4 (P08684 whole entry): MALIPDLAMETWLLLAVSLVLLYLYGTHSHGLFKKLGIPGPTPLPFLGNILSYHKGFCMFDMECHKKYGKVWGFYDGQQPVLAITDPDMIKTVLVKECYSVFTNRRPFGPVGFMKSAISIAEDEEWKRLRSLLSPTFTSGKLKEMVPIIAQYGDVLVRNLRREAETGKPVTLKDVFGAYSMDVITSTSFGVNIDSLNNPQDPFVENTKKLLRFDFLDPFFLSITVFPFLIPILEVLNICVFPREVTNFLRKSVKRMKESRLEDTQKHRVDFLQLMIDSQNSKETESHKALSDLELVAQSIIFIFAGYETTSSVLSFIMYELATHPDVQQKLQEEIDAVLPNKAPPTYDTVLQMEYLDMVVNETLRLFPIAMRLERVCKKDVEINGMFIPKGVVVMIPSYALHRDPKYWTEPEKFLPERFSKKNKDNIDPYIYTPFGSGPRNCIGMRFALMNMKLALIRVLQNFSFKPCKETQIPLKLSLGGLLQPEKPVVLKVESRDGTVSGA

[19] = system: Canis familiaris; test: Plasma clearance in Beagle dog at 10 umol/kg, po; format: ADME, organism-based, Canis lupus familiaris; settings: in vivo; summary of the method: as §1
[20] = system: Hepatocyte; test: Toxicity in human hepatocytes upto 250 ug/mL; format: cell-based
Summary of the method: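 Human hepatocyte hepatotoxicity assay run at concentrations up to 250 µg/mL.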

[21] = target: Cytochrome P450 2D6 (Homo sapiens, UniProt P10635); test: Inhibition of CYP2D6; format: ADME
Sequence of Cytochrome P450 2D6 (P10635 whole entry): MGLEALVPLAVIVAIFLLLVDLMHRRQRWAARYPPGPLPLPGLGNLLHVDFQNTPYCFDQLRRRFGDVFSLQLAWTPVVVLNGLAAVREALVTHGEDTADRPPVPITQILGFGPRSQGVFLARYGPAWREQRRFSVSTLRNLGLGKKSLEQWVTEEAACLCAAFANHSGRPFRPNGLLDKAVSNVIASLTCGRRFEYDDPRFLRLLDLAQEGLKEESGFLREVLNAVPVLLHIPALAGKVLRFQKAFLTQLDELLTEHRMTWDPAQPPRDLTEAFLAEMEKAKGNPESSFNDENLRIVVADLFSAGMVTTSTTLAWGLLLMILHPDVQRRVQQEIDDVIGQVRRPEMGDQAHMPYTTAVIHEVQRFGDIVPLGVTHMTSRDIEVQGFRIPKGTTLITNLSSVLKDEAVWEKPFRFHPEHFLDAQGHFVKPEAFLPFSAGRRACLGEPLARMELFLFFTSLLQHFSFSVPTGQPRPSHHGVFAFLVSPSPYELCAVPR

[22] = Bioavailability in rat at 15 umol/kg, po; format: ADME, organism-based; settings: in vivo; summary of the method: as §1

Question: With `CC(C)(N)C(=O)N[C@H](COCc1ccccc1)c1nnnn1CCOC(=O)NCCCn1ccnc1` as the molecule, how does the EC50 [1] read?
Answer: 45.3 nM

Question: Which EC50 [1] does the source give for `CN(CCCCO)C(=O)OCCn1nnnc1[C@@H](COCc1ccccc1)NC(=O)C(C)(C)N` here?
Answer: 3.8 nM

Question: For `CC(C)(N)C(=O)N[C@H](COCc1ccccc1)c1nnnn1CCOC(=O)NC[C@H]1CCCO1`, which EC50 [1] is on record?
Answer: 9.5 nM

Question: For `CC(=O)N[C@@H]1CCN(C(=O)OCCn2nnnc2[C@@H](COCc2ccccc2)NC(=O)C(C)(C)N)C1`, which bioavailability [2] is on record?
Answer: < 5%

Question: And the EC50 [1]?
Answer: 3.3 nM

Question: For `CC(C)(N)C(=O)N[C@H](COCc1ccccc1)c1nnnn1CCOC(=O)NCCO`, which EC50 [1] is on record?
Answer: 3 nM

Question: Which EC50 [1] does the source give for `CC1(O)CCN(C(=O)OCCn2nnnc2[C@@H](COCc2ccccc2)NC(=O)C(C)(C)N)C1` (stereo partly drawn) here?
Answer: 10.1 nM

Question: Which EC50 [1] does the source give for `CC(C)(N)C(=O)N[C@H](COCc1ccccc1)c1nnnn1CCOC(=O)N1CC[C@@H](O)C1` here?
Answer: 1 nM

Question: For `CC(C)(N)C(=O)N[C@H](COCc1ccccc1)c1nnnn1CCOC(=O)NCCc1cccc(O)c1`, which EC50 [1] is on record?
Answer: 7.9 nM

Question: With `CC(C)(N)C(=O)N[C@H](COCc1ccccc1)c1nnnn1CCOC(=O)NCCCCCO` as the molecule, how does the EC50 [1] read?
Answer: 14.6 nM

Question: With `CC(C)(N)C(=O)N[C@H](COCc1ccccc1)c1nnnn1CCOC(=O)NCCCO` as the molecule, how does the EC50 [1] read?
Answer: 5.5 nM

Question: With `CC(=O)NCCCCNC(=O)OCCn1nnnc1[C@@H](COCc1ccccc1)NC(=O)C(C)(C)N` as the molecule, how does the EC50 [1] read?
Answer: 82.5 nM

Question: Which bioavailability [3] does the source give for `CC(C)(N)C(=O)N[C@H](COCc1ccccc1)c1nnnn1CCOC(=O)NCCCCO` here?
Answer: 12%

Question: And the ED50 [4]?
Answer: 0.08 µmol/kg

Question: And the CL/F [5]?
Answer: 37 mL/min/kg

Question: And the bioavailability [6]?
Answer: 40%

Question: And the half-life [7]?
Answer: 1.1 h

Question: What about the half-life [8] of the same molecule?
Answer: 2.3 h

Question: What about the solubility [9] of the same molecule?
Answer: > 100 mg/mL

Question: What about the Activity [10] of the same molecule?
Answer: Non-toxic

Question: And the half-life [11]?
Answer: 0.7 h

Question: And the CL/F [12]?
Answer: 213 mL/min/kg

Question: And the IC50 [13]?
Answer: > 100000 nM

Question: And the IC50 [14]?
Answer: > 100000 nM

Question: And the Activity [15]?
Answer: Active

Question: And the IC50 [16]?
Answer: > 100000 nM

Question: What about the Activity [17] of the same molecule?
Answer: Non-toxic

Question: What about the EC50 [1] of the same molecule?
Answer: 1.9 nM

Question: And the IC50 [18]?
Answer: > 100000 nM

Question: And the clearance [19]?
Answer: 21 mL/min/kg

Question: And the Activity [20]?
Answer: Non-toxic

Question: What about the IC50 [21] of the same molecule?
Answer: > 100000 nM

Question: And the bioavailability [22]?
Answer: 9%
